# Screening results (PubChem BioAssay)
# NALP1 inh: inhibitors of NALP1 inflammasome in yeast; S. cerevisiae NALP1/ASC/caspase-1 growth, X-gal OD620, 72 h; inhibition, % at 10 µM; 280,000 compounds, 0.61% hits; in the data active = inhibition mostly above about 24%, no sharp cut-off; inactive = mostly below about 32%
# Tb MetRS inh: Trypanosoma brucei MetRS inhibition. 360,000 compounds, 0.4% hits. inhibition, % at 11.9 µM. purified T. brucei MetRS, ATP depletion, Kinase-Glo luminescence. AID 624268;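 active = inhibition above a per-plate cutoff of the control wells' mean inhibition plus 3 SD, cut at about 5.5% in these data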;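 also: 0% = DMSO wells median and 100% = median of wells with control inhibitor compound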
#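 technique = Kinase-Glo luminescence, ATP depletion format | system = purified MetRS (methionyl-tRNA synthetase) enzyme from Trypanosoma brucei | timing = 15 min preincubation, 2 h reaction, all 25 °C | evaluation = percent inhibition versus plate control medians | dosing = single dose, 11.9 µM final nominal, 0.9% final DMSO | also added = substrates ATP, L-methionine and bulk Escherichia coli tRNA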
# MC4R antag cAMP: antagonists of human melanocortin 4 receptor (MC4R); P32245; MC4R-expressing cells, MTII-stimulated cAMP, LANCE TR-FRET; inhibition, % at 6.5 µM; 360,000 compounds, 0.48% hits;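 active = inhibition above its plate's cutoff, the mean of tested wells on that plate plus 3 SD, cut at about 29% in these data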;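 also: 0% = Melanotan II alone and 100% = Melanotan II plus saturating MCL0020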
# Target sequence (P32245 whole entry, looked up): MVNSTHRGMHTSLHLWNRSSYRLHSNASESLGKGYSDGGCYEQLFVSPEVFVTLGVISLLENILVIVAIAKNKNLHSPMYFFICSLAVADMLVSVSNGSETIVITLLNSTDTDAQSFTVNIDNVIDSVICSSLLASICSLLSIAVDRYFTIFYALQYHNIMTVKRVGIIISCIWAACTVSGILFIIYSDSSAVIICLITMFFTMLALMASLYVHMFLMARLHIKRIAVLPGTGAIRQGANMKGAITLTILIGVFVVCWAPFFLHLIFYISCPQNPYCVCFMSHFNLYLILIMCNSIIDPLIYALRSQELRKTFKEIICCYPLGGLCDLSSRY
#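 Assay system: U2OS-MC4R stable cell line; Also added: Melanotan II; Technique: Eu-cAMP/anti-cAMP TR-FRET, emission 671 nm; Times: 30-min compound, 1-h challenge, 1-h detection, room temperature.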
# MC4R ag barr: activates human MC4R beta-arrestin recruitment; 360,000 compounds, 0.98% hits; U2OS MC4R beta-arrestin complementation, luminescence; percent of melanotan II response, DMSO zero; P32245; AID 540308; activation, % at 8.9 µM;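 active = activation above a per-plate cutoff, the mean activation of sample wells on that plate plus 3 SD, cut at about 8% in these data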
# Bfl-1 A1 inh: inhibitors of the anti-apoptotic protein A1, read as caspase activation; MEF A1-2A-BIM cells, Caspase-Glo 3/7 luminescence, 3 h; percent of clofoctol response, vehicle zero; caspase activation, % (test concentration not listed); 330,000 compounds, 0.066% hits;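 active = over half of replicate activation scores above 10%, or exactly half above 10 with the replicate mean above 10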
# NLRP3 yeast inh: blocks the NALP3 inflammasome reconstituted in yeast. inhibition, % at 10 µM. Yeast reconstituted NLRP3/ASC/caspase-1, beta-gal luminescence, 24 h. 330,000 compounds, 0.39% hits;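 active = inhibition of 50% or more; inactive = inhibition below 50%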;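 also: plate controls were induced DMSO wells for no effect and uninduced yeast grown without galactose for full effect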
# NALP3 yeast conf: NALP3 inhibition confirmation in yeast; shares compounds with NLRP3 yeast inh; yeast expressing human NALP3, luminescence; inhibition, % at 10 µM; 1,300 compounds, 81% hits; AID 435006; in the data active = inhibition above about 48%
# Casp1-ASC yeast: caspase-1-ASC yeast counter-screen hit; 1,000 compounds, 66% hits; shares compounds with NLRP3 yeast inh; yeast expressing Caspase-1-ASC, luminescence counter screen; inhibition, % at 10 µM; AID 488784
# NALP3 yeast rt: yeast NALP3 inhibition, confirmed on retest | shares compounds with NLRP3 yeast inh | yeast expressing human NALP3, luminescence read-out | inhibition, % at 10 µM | 1,000 compounds, 53% hits | AID 488794
# Numbers without * were called inactive; ? = inconclusive; . = no result shown. Most compounds without a hit are left out; they make up all but 2.5% or so of the library. Rule as the data show it, unless noted: active = inhibition above about 50%; inactive = the rest.
SMILES,NALP1 inh,Tb MetRS inh,MC4R antag cAMP,MC4R ag barr,Bfl-1 A1 inh,NLRP3 yeast inh,NALP3 yeast conf,Casp1-ASC yeast,NALP3 yeast rt
O=C(CNC(=O)c1ccccc1Br)Nc1cccc(S(=O)(=O)Nc2ccccc2Cl)c1,.,0,2,-1,.,.,.,.,.
CC(C)C(=O)Nc1ccc(N2CCOCC2)c(S(=O)(=O)Nc2ccccc2Cl)c1,.,0,11,-1,-1,4,.,.,.
CC1CCN(S(=O)(=O)c2cccc(-c3cn4cc(Cl)ccc4n3)c2)CC1,2,0,12,0,0,64*,75*,38,33
O=S(=O)(c1cccs1)N1CCN(c2ccc(Cl)cc2)CC1,33,0,11,1,1,58*,63*,46,37
CCCCNC(=O)c1cc(-c2ccc(OC)cc2)on1,25,0,0,5,0,19,.,.,.
CCCc1ccc2oc(C(=O)N(C)CCn3ccnc3C)c(C)c2c1,13,-2,20,1,0,15,.,.,.
Cc1ccc(C(=O)N[C@H](C(=O)Nc2sccc2C(N)=O)C(C)C)cc1,19,-1,2,-2,-1,20,.,.,.
CCCCN1CC[C@H]2C=CC[C@@H](C(=O)NCc3ccc(OC)cc3)[C@H]2C1=O,.,0,3,-2,-1,25,.,.,.
Brc1ccc2[nH]ncc2c1,8,1,-3,-1,-1,53*,42,60*,43
CC1CCCCN1C(=O)CN1CCC(c2nc3ccc(Cl)cc3[nH]2)CC1 (centres undefined),7,3,23,-4,1,10,.,.,.
CCCn1c(N)c(N(CCOC)C(=O)CSc2ccccc2)c(=O)[nH]c1=O,.,0,5,-1,0,13,.,.,.
COCC(=O)OC/C(O)=C(\C#N)c1nc2ccccc2[nH]1,8,1,10,0,0,7,.,.,.
N#Cc1ccc(-c2csc(NNC(=O)c3ccc(Br)cc3)n2)cc1,13,-1,1,-3,0,51*,51*,38,36
COc1ccc(F)cc1S(=O)(=O)Nc1ccncc1,-16,0,4,-1,0,10,.,.,.
COc1ccc(Cn2c(C3CCCCC3)nc3c(c(=O)c4ccccc4n3C)c2=O)cc1,-9,.,.,.,1,1,.,.,.
C/C(=N\NC(=O)c1ccccn1)c1ccc(Cl)cc1,-18,-1,-5,-2,-8,27,.,.,.
Brc1ccc(-c2csc(NC3=NCCCCC3)n2)cc1,30,0,24,2,0,58*,55*,50,41
CC(C)Cc1nc(SCc2cccnc2)c2c(=O)n(C)c(=O)n(C)c2n1,-11,-1,4,4,-2,60*,64*,57*,42
CCC1=NN2C(=N)/C(=C\c3cccn3-c3ccc(OC)cc3)C(=O)N=C2S1,-15,0,26,-1,1,15,.,.,.
COc1ccccc1NC(=O)Nc1ncccc1C,26,-1,4,0,0,60*,71*,.,.
COc1ccc(OC)c2sc(N(CCCN(C)C)C(=O)c3ccc(S(=O)(=O)N4CCc5ccccc5C4)cc3)nc12,.,.,.,.,?,20,.,.,.
Cc1ccc(-c2cc(NC(=O)c3ccccc3)on2)cc1,25,-1,1,6,-7,6,.,.,.
O=C(Nc1cccc(F)c1)Nc1nnc([C@@H]2O[C@H](CO)[C@@H](O)[C@H]2O)s1,.,2,0,-1,.,.,.,.,.
CC(C)Oc1ccc2c(=O)c(-c3ccccc3)coc2c1,49,0,-1,1,-6,58*,66*,40,37
Cn1c(N)c(C(=O)COC(=O)CC(NC(N)=O)c2ccc(Cl)cc2)c(=O)n(C)c1=O (centres undefined),.,0,5,0,.,6,.,.,.
SMILES,NALP1 inh,Tb MetRS inh,MC4R antag cAMP,MC4R ag barr,Bfl-1 A1 inh,NLRP3 yeast inh,NALP3 yeast conf,Casp1-ASC yeast,NALP3 yeast rt
COc1ccc(C(C)(C)C)cc1NC(=O)c1cncc(Br)c1,5,-1,-6,-1,0,56*,62*,58*,55*
CCOC(=O)c1nc(C)nc(Sc2n[nH]c(-c3cc(Cl)cc(Cl)c3)n2)c1C,.,0,1,1,0,51*,31,.,.
COCCCNC(=O)C[C@@H]1C[C@@]2(C(=O)OC)CCCCC=C2N(Cc2ccc(Cl)cc2Cl)C1=O,.,0,.,.,.,.,.,.,.
CCCCCCCCNC(C)C(O)c1ccc(SC(C)C)cc1 (centres undefined),78*,-1,3,6,-1,67*,64*,52*,64*
O=S(=O)(c1ccc(Cl)cc1)n1ccc2cccnc21,-3,0,4,-2,0,61*,61*,56*,41
O=c1c2ccc(Cl)cc2nc(-c2cccc(C(F)(F)F)c2)n1O,2,-1,3,3,0,52*,63*,44,52*
CN(CC(=O)Nc1c(Cl)cccc1Cl)C(=O)C1CC(=O)N(Cc2ccccc2)C1 (centres undefined),.,0,-4,-3,-1,0,.,.,.
O=Nc1c(O)c2ccccc2c2ccccc12,.,0,1,4,0,.,.,.,.
CC(=O)[C@H]1CCC2C3CC=C4C[C@@H](O)CC[C@]4(C)C3CC[C@@]21C (some centres undefined),.,1,10,0,0,53*,64*,.,.
CCC1Cc2[nH]c(=S)[nH]c(=O)c2C(c2ccc(Cl)cc2)O1 (centres undefined),.,-1,.,.,.,.,.,.,.
C[C@H](CO)N1C[C@H](C)[C@@H](CN(C)C(=O)Nc2ccc(C(F)(F)F)cc2)Oc2ccc(NC(=O)CCC(F)(F)F)cc2C1=O,.,-1,1,0,0,4,.,.,.
CC1Oc2ccccc2N(Cc2ccccc2Cl)C1=O (centres undefined),6,-1,8,3,2,-144,6,.,.
Cc1ccc(OCc2nc(-c3ccccn3)no2)cc1,-4,0,6,0,-5,56*,70*,72*,64*
COc1ccc(C)c2sc(N(CCCN(C)C)C(=O)c3ccc(S(=O)(=O)N4CCc5ccccc5C4)cc3)nc12,.,0,-4,37*,1,.,.,.,.
Cc1ccc(NC(=O)c2ccccc2)cc1C,.,0,-4,-3,-6,52*,75*,40,42
O=c1[nH]c(Cc2ccc(Cl)cc2)nc2ccccc12,-7,-1,3,1,0,-8,.,.,.
Cc1ccc2nc3c(cc(C(=O)NC4CCS(=O)(=O)C4)n3Cc3ccccc3)c(=O)n2c1 (centres undefined),2,-1,6,2,0,0,.,.,.
